Results as given in ChEMBL document CHEMBL1136201, “Synthesis and binding selectivity of 7- and 15-decylbenzolactone-V8 for the C1 domains of protein kinase C isozymes” (Bioorg Med Chem Lett, 2003).

How the values were obtained:
[1] = biological target: T1, Protein kinase C alpha type (Homo sapiens, UniProt P17252); assay: Displacement of [3H]PDBu from protein kinase C Alpha-C1A domain
In short: (§1)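 Synthetic C1 peptides of about 50 amino acids, used as surrogates for the PKC C1 domains, were incubated with [3H]phorbol 12,13-dibutyrate (PDBu). Competitor was assessed by inhibition of specific [3H]PDBu binding. […] Values are given with standard deviation from at least two separate experiments.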

[2] = biological target: T1, Protein kinase C alpha type; assay: Displacement of [3H]PDBu from protein kinase C Alpha-C1B domain; in short: as §1
[3] = biological target: T2, Protein kinase C beta type (Homo sapiens, UniProt P05771); assay: Displacement of [3H]PDBu from protein kinase C Beta-C1A domain; in short: as §1
[4] = biological target: T2, Protein kinase C beta type; assay: Displacement of [3H]PDBu from protein kinase C Beta-C1B domain; in short: as §1
[5] = biological target: T3, Protein kinase C delta type (Homo sapiens, UniProt Q05655); assay: Displacement of [3H]PDBu from protein kinase C Delta-C1B domain; in short: as §1
[6] = biological target: Protein kinase C theta type (Homo sapiens, UniProt Q04759); assay: Displacement of [3H]PDBu from protein kinase C Theta-C1B domain; in short: as §1
[7] = biological target: T4, Protein kinase C gamma type (Homo sapiens, UniProt P05129); assay: Displacement of [3H]PDBu from protein kinase C gamma-C1A domain; in short: as §1
[8] = biological target: T4, Protein kinase C gamma type; assay: Displacement of [3H]-PDBu from protein kinase C gamma-C1B domain; in short: as §1
[9] = biological target: T5, Protein kinase C eta type (Homo sapiens, UniProt P24723); assay: Displacement of [3H]PDBu from protein kinase C eta-C1A domain; in short: as §1
[10] = biological target: T5, Protein kinase C eta type; assay: Displacement of [3H]PDBu from protein kinase C eta-C1B domain; in short: as §1
[11] = biological target: T6, Protein kinase C epsilon type (Homo sapiens, UniProt Q02156); assay: Displacement of [3H]-PDBu from protein kinase C epsilon-C1A domain; in short: as §1
T6 sequence (Q02156 whole entry): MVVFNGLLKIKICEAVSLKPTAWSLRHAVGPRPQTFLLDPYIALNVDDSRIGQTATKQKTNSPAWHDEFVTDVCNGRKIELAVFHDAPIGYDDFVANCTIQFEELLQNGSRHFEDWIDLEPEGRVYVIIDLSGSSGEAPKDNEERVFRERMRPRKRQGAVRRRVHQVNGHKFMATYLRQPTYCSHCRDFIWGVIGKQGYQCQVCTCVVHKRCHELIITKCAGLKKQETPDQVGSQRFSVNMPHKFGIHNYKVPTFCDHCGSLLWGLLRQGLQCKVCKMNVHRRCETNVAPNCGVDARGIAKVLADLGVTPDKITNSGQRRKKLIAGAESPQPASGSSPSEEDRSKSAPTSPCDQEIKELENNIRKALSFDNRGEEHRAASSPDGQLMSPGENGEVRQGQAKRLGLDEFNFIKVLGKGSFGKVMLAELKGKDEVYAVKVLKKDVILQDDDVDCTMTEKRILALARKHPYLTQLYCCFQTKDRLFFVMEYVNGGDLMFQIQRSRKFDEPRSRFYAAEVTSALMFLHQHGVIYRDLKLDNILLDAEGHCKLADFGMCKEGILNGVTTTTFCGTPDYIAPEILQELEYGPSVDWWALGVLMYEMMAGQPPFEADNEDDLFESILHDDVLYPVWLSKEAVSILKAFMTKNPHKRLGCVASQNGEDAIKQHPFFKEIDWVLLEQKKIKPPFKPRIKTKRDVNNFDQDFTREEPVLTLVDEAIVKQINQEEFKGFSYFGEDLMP

[12] = biological target: T6, Protein kinase C epsilon type; assay: Displacement of [3H]-PDBu from protein kinase C epsilon-C1B domain; in short: as §1
[13] = biological target: T3, Protein kinase C delta type; assay: Displacement of [3H]PDBu from protein kinase C Delta-C1A domain; in short: as §1

T3 sequence (Q05655 whole entry, the tested form may be a part): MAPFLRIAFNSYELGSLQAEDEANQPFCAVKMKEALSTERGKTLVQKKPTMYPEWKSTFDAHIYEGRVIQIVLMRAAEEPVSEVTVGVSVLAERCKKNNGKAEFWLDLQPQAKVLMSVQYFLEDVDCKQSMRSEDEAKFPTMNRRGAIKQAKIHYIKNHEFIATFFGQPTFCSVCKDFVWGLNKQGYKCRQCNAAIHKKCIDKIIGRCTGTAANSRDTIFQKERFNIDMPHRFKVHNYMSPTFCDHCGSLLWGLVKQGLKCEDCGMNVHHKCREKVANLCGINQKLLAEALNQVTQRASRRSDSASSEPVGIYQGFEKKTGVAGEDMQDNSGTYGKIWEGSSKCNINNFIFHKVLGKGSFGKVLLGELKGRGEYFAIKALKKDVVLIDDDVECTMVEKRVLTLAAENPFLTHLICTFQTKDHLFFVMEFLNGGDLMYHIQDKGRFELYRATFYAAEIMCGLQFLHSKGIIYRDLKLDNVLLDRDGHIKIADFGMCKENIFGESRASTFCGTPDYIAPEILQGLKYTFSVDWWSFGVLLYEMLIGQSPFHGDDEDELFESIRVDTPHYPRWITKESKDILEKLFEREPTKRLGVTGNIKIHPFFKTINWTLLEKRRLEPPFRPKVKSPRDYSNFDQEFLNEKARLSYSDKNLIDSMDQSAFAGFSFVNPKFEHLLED
T2 sequence (P05771 whole entry, the tested form may be a part): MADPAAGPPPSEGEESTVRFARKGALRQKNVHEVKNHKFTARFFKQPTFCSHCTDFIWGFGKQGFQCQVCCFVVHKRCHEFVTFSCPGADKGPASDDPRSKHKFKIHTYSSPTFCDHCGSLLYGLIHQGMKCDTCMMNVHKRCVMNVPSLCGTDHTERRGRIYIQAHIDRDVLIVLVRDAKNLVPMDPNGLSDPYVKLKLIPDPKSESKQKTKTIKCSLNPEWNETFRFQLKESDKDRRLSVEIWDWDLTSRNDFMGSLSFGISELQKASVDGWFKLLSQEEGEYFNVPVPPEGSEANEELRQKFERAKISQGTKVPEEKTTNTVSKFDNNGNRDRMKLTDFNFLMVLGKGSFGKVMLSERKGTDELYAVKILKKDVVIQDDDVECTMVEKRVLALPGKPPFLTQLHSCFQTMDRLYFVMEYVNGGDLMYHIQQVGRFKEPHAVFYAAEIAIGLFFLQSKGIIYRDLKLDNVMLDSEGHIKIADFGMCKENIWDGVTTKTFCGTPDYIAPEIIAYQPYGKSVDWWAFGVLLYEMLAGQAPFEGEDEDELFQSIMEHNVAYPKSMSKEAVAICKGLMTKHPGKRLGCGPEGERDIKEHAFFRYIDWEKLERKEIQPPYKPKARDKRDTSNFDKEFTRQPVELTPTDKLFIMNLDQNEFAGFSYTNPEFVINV
Protein kinase C theta type, sequence (Q04759 whole entry, the tested form may be a part): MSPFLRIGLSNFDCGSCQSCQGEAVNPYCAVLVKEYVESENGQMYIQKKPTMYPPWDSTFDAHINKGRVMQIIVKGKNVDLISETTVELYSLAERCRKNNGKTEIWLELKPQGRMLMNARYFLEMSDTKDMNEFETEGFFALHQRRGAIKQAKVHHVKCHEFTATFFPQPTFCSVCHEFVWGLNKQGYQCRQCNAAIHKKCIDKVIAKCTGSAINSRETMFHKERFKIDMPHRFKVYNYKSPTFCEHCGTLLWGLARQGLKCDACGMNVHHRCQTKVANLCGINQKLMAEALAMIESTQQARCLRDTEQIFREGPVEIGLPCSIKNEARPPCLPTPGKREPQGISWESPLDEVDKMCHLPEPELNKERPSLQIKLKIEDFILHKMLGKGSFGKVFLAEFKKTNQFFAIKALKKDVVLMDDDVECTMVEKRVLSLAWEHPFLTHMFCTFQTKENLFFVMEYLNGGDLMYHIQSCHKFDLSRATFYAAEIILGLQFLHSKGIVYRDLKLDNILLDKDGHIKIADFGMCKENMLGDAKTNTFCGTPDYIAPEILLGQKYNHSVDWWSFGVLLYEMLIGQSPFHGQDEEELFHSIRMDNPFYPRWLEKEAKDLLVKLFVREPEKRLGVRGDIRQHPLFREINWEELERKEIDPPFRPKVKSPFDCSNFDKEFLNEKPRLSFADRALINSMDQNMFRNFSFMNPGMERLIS
T5 sequence (P24723 whole entry, the tested form may be a part): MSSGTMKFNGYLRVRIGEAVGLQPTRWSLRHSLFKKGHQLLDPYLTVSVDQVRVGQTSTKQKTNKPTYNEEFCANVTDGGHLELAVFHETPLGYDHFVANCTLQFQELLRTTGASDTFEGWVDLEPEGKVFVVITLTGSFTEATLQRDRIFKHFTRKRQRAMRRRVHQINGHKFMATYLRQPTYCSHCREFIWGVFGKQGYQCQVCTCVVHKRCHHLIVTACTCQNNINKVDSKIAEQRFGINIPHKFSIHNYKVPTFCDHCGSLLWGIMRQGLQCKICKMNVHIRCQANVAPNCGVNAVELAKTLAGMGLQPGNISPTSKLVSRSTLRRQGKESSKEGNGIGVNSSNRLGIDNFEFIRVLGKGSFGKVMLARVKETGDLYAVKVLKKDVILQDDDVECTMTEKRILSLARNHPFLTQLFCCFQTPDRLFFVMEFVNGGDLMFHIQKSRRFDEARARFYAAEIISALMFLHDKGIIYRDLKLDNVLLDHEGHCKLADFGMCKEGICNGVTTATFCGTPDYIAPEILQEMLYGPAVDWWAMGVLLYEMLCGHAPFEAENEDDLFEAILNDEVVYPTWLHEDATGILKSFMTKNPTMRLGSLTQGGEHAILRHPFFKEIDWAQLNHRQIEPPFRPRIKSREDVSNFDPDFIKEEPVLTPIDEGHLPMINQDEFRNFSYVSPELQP

| Ki [1] [nM] | Ki [2] [nM] | Ki [3] [nM] | Ki [4] [nM] | Ki [5] [nM] | Ki [6] [nM] | Ki [7] [nM] | Ki [8] [nM] | Ki [9] [nM] | Ki [10] [nM] | Ki [11] [nM] | Ki [12] [nM] | Ki [13] [nM] | SMILES |
| --- | --- | --- | --- | --- | --- | --- | --- | --- | --- | --- | --- | --- | --- |
| 412 | 4050 | 1140 | 610 | 149 | 62 | 2360 | 675 | 1590 | 37 | 4830 | 83 | 6150 | CCCCCCCCCCc1ccc2c(c1)N(C)[C@@H](C(C)C)C(=O)O[C@H](CO)C2 |
| 4580 | > 10000 | 4690 | 2070 | 415 | 358 | 5750 | 2820 | 6330 | 189 | 5360 | 411 | 30300 | CCCCCCCCCCCN1c2ccccc2C[C@@H](CO)OC(=O)[C@@H]1C(C)C |
| 870 | > 10000 | 539 | 2690 | 92 | 167 | 970 | 1720 | 4250 | 111 | 7880 | 540 | > 10000 | CCCCCCCCCCc1cccc2c1C[C@@H](CO)OC(=O)[C@H](C(C)C)N2C |
